Laboratory results as given in ChEMBL document CHEMBL2163285, “Chrolactomycins from the actinomycete actinospica” (2012).
In brackets after ≈: the same amount, converted by molar mass.

Experiments:
Format in all cases: functional
Staphylococcus aureus [1] = assay: Antimicrobial activity against Staphylococcus aureus ATCC 6538P assessed as growth inhibition after 20 to 24 hrs by broth microdilution method
Outline: (§1)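 CLSI broth microdilution in Mueller Hinton broth supplemented with 20 mg/L CaCl2 and 10 mg/L MgCl2. Cells from frozen stocks were seeded at 5 × 10^5 cfu/mL and incubated at 37 °C, then read after 20−24 h. The MIC is the lowest concentration giving complete suppression of visible growth.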

Streptococcus pyogenes = assay: Antimicrobial activity against Streptococcus pyogenes 49 assessed as growth inhibition after 20 to 24 hrs by broth microdilution method
Outline: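 Streptococcus pyogenes was grown in Todd Hewitt broth and tested by CLSI broth microdilution. The MIC is the lowest concentration causing complete suppression of visible growth.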

Staphylococcus aureus [2] = assay: Antimicrobial activity against Staphylococcus aureus ATCC 29213 assessed as growth inhibition after 20 to 24 hrs by broth microdilution method; outline: as §1
Bacillus subtilis = assay: Antimicrobial activity against Bacillus subtilis 168 assessed as growth inhibition after 20 to 24 hrs by broth microdilution method; outline: as §1
Micrococcus luteus = assay: Antimicrobial activity against Micrococcus luteus 108 assessed as growth inhibition after 20 to 24 hrs by broth microdilution method; outline: as §1

MIC (Staphylococcus aureus [1]) [µg/mL] | MIC (Streptococcus pyogenes) [µg/mL] | MIC (Staphylococcus aureus [2]) [µg/mL] | MIC (Bacillus subtilis) [µg/mL] | MIC (Micrococcus luteus) [µg/mL] | SMILES
2 (≈ 4.62 µM) | 16 (≈ 37 µM) | 2 (≈ 4.62 µM) | 8 (≈ 18.5 µM) | 8 (≈ 18.5 µM) | C=C1C(=O)[C@]2(OC)C(=O)O[C@@]34C[C@H](C)C(C(=O)O)=C[C@@H]3CCC[C@@H](C)C[C@@H](C)[C@H]1O[C@H]24 (relative stereo)
32 (≈ 71.3 µM) | 8 (≈ 17.8 µM) | 64 (≈ 143 µM) | 128 (≈ 285 µM) | 8 (≈ 17.8 µM) | C=C1C(=O)[C@]2(OC)C(=O)O[C@@]34C[C@H](C)C(C(=O)O)=C[C@@H]3CCC[C@@H](C)[C@H](O)[C@@H](C)[C@H]1O[C@H]24 (relative stereo)

SMILES | MIC (Staphylococcus aureus [1]) [µg/mL] | MIC (Streptococcus pyogenes) [µg/mL] | MIC (Staphylococcus aureus [2]) [µg/mL] | MIC (Bacillus subtilis) [µg/mL] | MIC (Micrococcus luteus) [µg/mL]
CN[C@H](CC(C)C)C(=O)N[C@H]1C(=O)N[C@@H](CC(N)=O)C(=O)N[C@H]2C(=O)N[C@H]3C(=O)N[C@H](C(=O)N[C@H](C(=O)O)c4cc(O)cc(O)c4-c4cc3ccc4O)[C@H](O)c3ccc(c(Cl)c3)Oc3cc2cc(c3O[C@@H]2O[C@H](CO)[C@@H](O)[C@H](O)[C@H]2O[C@H]2C[C@](C)(N)[C@H](O)[C@H](C)O2)Oc2ccc(cc2Cl)[C@H]1O [VANCOMYCIN] |  |  |  | 0.25 (≈ 0.173 µM) | 0.125 (≈ 0.0863 µM)
